In brackets after ≈: the same amount, converted by molar mass. Activity calls are given as the source filed them. The rule behind the calls is not given here.
Experiments:
[1] = Antimitotic activity in rat ASK cells assessed as reversal of astrocyte formation at 0.16 ug/mL; format: functional
In short: (§1)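 Cultured rat glioma (ASK) cells were used, following Swanson et al. The antimitotic read-out was the dose giving 100% reversal of astrocyte conversion. Pure lignans were tested across a range of concentrations.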

[2] = Antimitotic activity in rat ASK cells assessed as reversal of astrocyte formation at 0.032 ug/mL; format: functional; in short: as §1
[3] = Antimitotic activity in rat ASK cells assessed as reversal of astrocyte formation at 0.00128 ug/mL; format: functional
In short: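 Cultured rat glioma (ASK) cells, run essentially by a previously published astrocyte-formation procedure. Antimitotic potential is scored as the dose needed to give 100% reversal of astrocyte conversion.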

[4] = Antimitotic activity in rat ASK cells assessed as reversal of astrocyte formation at 4 ug/mL; format: functional; in short: as §1
[5] = Antimitotic activity in rat ASK cells assessed as reversal of astrocyte formation at 100 ug/mL; format: functional; in short: as §1
[6] = Antimitotic activity in rat ASK cells assessed as reversal of astrocyte formation at 0.0064 ug/mL; format: functional; in short: as §1
[7] = Antimitotic activity in rat ASK cells assessed as reversal of astrocyte formation at 20 ug/mL; format: functional; in short: as §1
[8] = Antimitotic activity in rat ASK cells assessed as reversal of astrocyte formation at 0.8 ug/mL; format: functional; in short: as §1
[9] = Toxicity in brine shrimp; format: organism-based; conditions: artemia, in vivo
[10] = Cytotoxicity against human U373 cells; format: functional, U-373MG ATCC; conditions: U373 MG, read-out: ED50 (the source's name)
ZR-75-1 = assay: Cytotoxicity against human ZR-75-1 cells; format: functional; conditions: read-out: ED50 (the source's name)
[11] = Cytotoxicity against human KBV1 cells; format: functional; conditions: KB-V1, read-out: ED50 (the source's name)
LNCaP = assay: Cytotoxicity against human LNCAP cells; format: functional; conditions: read-out: ED50 (the source's name)
A-431 = assay: Cytotoxicity against human A431 cells; format: functional; conditions: read-out: ED50 (the source's name)
KB = assay: Cytotoxicity against human KB cells; format: functional; conditions: read-out: ED50 (the source's name)
Candida albicans = assay: Antimicrobial activity against Candida albicans ATCC 10231 at 0.2 to 1 ug/ml; format: functional, organism-based
HT = assay: Cytotoxicity against human HT cells; format: functional; conditions: read-out: ED50 (the source's name)
[12] = Cytotoxicity against human BC1 cells; format: functional; conditions: read-out: ED50 (the source's name)
P388 = assay: Cytotoxicity in mouse P388 cells; format: functional; conditions: read-out: ED50 (the source's name)
Col2 = assay: Cytotoxicity against human Col2 cells; format: functional; conditions: read-out: ED50 (the source's name)
Lu1 = assay: Cytotoxicity against human Lu1 cells; format: functional; conditions: read-out: ED50 (the source's name)

Compound | Activity [1] [%] | Activity [2] [%] | Activity [3] [%] | Activity [4] [%] | Activity [5] [%] | Activity [6] [%] | Activity [7] [%] | Activity [8] [%] | EC50 [10] [µg/mL] | EC50 (ZR-75-1) [µg/mL] | EC50 [11] [µg/mL] | EC50 (LNCaP) [µg/mL] | EC50 (A-431) [µg/mL] | EC50 (KB) [µg/mL] | EC50 (HT) [µg/mL] | EC50 [12] [µg/mL] | EC50 (P388) [µg/mL] | EC50 (Col2) [µg/mL] | EC50 (Lu1) [µg/mL] | further results
CC[C@]1(O)C[C@H]2CN(CCc3c([nH]c4ccccc34)[C@@](C(=O)OC)(c3cc4c(cc3OC)N(C=O)[C@H]3[C@@](O)(C(=O)OC)[C@H](OC(C)=O)[C@]5(CC)C=CCN6CC[C@]43[C@@H]65)C2)C1 [VINCRISTINE] | 100 | 0 | 0 | 100 | 100 | 0 | 100 | 100 |  |  |  |  |  |  |  |  |  |  |  | 
CC[C@]1(O)C[C@@H]2CN(CCc3c([nH]c4ccccc34)[C@@](C(=O)OC)(c3cc4c(cc3OC)N(C)[C@H]3[C@@](O)(C(=O)OC)[C@H](OC(C)=O)[C@]5(CC)C=CCN6CC[C@]43[C@@H]65)C2)C1 [VINBLASTINE] | 100 | 100 | 0 | 100 | 100 | 0 | 100 | 100 |  |  |  |  |  |  |  |  |  |  |  | 
COc1cc2cc(c1Cl)N(C)C(=O)C[C@H](OC(=O)[C@H](C)N(C)C(C)=O)[C@]1(C)O[C@H]1[C@H](C)[C@@H]1C[C@@](O)(NC(=O)O1)[C@H](OC)/C=C/C=C(\C)C2 [MAYTANSINE] | 100 | 100 | 0 | 100 | 100 | 100 | 100 | 100 |  |  |  |  |  |  |  |  |  |  |  | 
COc1cc2c(c(OC)c1OC)-c1ccc(OC)c(=O)cc1[C@@H](NC(C)=O)CC2 [COLCHICINE] | 0 | 0 | 0 | 100 | 100 | 0 | 100 | 70 |  |  |  |  |  |  |  |  |  |  |  | 
COc1cc([C@@H]2c3cc4c(cc3C[C@H]3COC(=O)[C@@H]32)OCO4)cc(OC)c1O [4'-DEMETHYLDEOXYPODOPHYLLOTOXIN] | 100 | 100 |  | 100 | 100 | 0 | 100 | 100 | 0.1 (≈ 0.26 µM) | 2.1 (≈ 5.46 µM) | 0.02 (≈ 0.052 µM) | 0.02 (≈ 0.052 µM) | 0.08 (≈ 0.208 µM) | 0.01 (≈ 0.026 µM) | 0.01 (≈ 0.026 µM) | 0.01 (≈ 0.026 µM) | 0.005 (≈ 0.013 µM) | 0.03 (≈ 0.078 µM) | 0.03 (≈ 0.078 µM) | LC50 [9]: 0.2 µg/mL (≈ 0.52 µM); Activity (Candida albicans): Active
COc1cc(-c2c3c(c(O)c4cc5c(cc24)OCO5)COC3=O)cc(OC)c1OC [DEHYDROPODOPHYLLOTOXIN] | 0 | 0 |  | 0 | 100 | 0 | 100 | 0 | > 20 | > 20 | 13 (≈ 31.7 µM) | 11.7 (≈ 28.5 µM) | > 20 | 5 (≈ 12.2 µM) | 9.7 (≈ 23.6 µM) | 15.2 (≈ 37 µM) | > 5 | 8.9 (≈ 21.7 µM) | 10.6 (≈ 25.8 µM) | LC50 [9]: 255 µg/mL (≈ 621 µM)
COc1cc([C@@H]2c3cc4c(cc3C[C@H]3COC(=O)[C@@H]32)OCO4)cc(OC)c1OC [DESOXYPODOPHYLLOTOXIN] | 100 | 100 |  | 100 | 100 | 0 | 100 | 100 | 0.001 (≈ 0.00251 µM) | 2 (≈ 5.02 µM) | 0.06 (≈ 0.151 µM) | 0.01 (≈ 0.0251 µM) | 4.3 (≈ 10.8 µM) | 0.05 (≈ 0.125 µM) | 0.003 (≈ 0.00753 µM) | 0.001 (≈ 0.00251 µM) | 0.002 (≈ 0.00502 µM) | 0.01 (≈ 0.0251 µM) | 0.002 (≈ 0.00502 µM) | 
